According to ChEMBL document CHEMBL1149797, “Synthesis and in vitro antibacterial activities of novel oxazolidinones” (Eur J Med Chem, 2008):
Values after ≈ are worked out from the molar mass of the structure shown.

Experiments:
Type in all cases: functional
Staphylococcus aureus [1] = assay: Antibacterial activity against Staphylococcus aureus ATCC 25923 by broth microdilution technique
Procedure, shortened: (§1)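 Broth microdilution per CLSI (NCCLS) guidelines. Compounds were dissolved in DMSO with water added to give an 80% DMSO stock, then diluted 1:10 to working solutions in water or medium. They were tested at 0.125, 0.25, 0.5, 1, 2, 4, 8 and 16 (two-fold series) against the final inoculum. Each run included sterility controls and vehicle controls (plain medium; 4%, 2%, 1% DMSO). MIC was read as growth inhibition.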

[2] = system: Staphylococcus epidermidis; assay: Antibacterial activity against Staphylococcus epidermidis ATCC 155 by broth microdilution technique; procedure, shortened: as §1
Bacillus cereus = assay: Antibacterial activity against Bacillus cereus ATCC 11778 by broth microdilution technique; procedure, shortened: as §1
Bacillus pumilus = assay: Antibacterial activity against Bacillus pumilus ATCC 14884 by broth microdilution technique; procedure, shortened: as §1
Streptococcus pyogenes = assay: Antibacterial activity against Streptococcus pyogenes ATCC 14289 by broth microdilution technique; procedure, shortened: as §1
Enterococcus faecalis [3] = assay: Antibacterial activity against Enterococcus faecalis ATCC 35550 by broth microdilution technique; procedure, shortened: as §1
Staphylococcus aureus [4] = assay: Antibacterial activity against methicillin-resistant Staphylococcus aureus ATCC 700699 by broth microdilution technique
Procedure, shortened: (§2)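 Broth microdilution per NCCLS/CLSI. Compounds dissolved in DMSO with water added to give an 80% DMSO stock. Stock diluted 1:10 in 4-8% DMSO in water or medium to make the working solution. Tested at […]. Sterility controls run with each set. Inoculum viability controls included plain medium and 4%, 2% and 1% DMSO vehicle. MIC taken as growth inhibition.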

Enterococcus faecalis [5] = assay: Antibacterial activity against Enterococcus faecalis ATCC 14506 by broth microdilution technique; procedure, shortened: as §1
Staphylococcus aureus [6] = assay: Antibacterial activity against Staphylococcus aureus ATCC 14154 by broth microdilution technique; procedure, shortened: as §2
Staphylococcus aureus [7] = assay: Antibacterial activity against Staphylococcus aureus ATCC 29213 by broth microdilution technique; procedure, shortened: as §2
Staphylococcus aureus [8] = assay: Antibacterial activity against linezolid-resistant Staphylococcus aureus NRS 119 with G 2576T mutation by broth microdilution technique; procedure, shortened: as §2
Streptococcus pneumoniae = assay: Antibacterial activity against multidrug-resistant Streptococcus pneumoniae ATCC 700904 by broth microdilution technique; procedure, shortened: as §2
Staphylococcus aureus [9] = assay: Antibacterial activity against linezolid-resistant Staphylococcus aureus NRS 120 with G 2576T mutation by broth microdilution technique; procedure, shortened: as §2
Staphylococcus aureus [10] = assay: Antibacterial activity against Staphylococcus aureus ATCC 9144 by broth microdilution technique; procedure, shortened: as §2
Enterococcus faecalis [11] = assay: Antibacterial activity against multidrug-resistant Enterococcus faecalis ATCC 700802 by broth microdilution technique; procedure, shortened: as §2
Enterococcus faecium = assay: Antibacterial activity against vancomycin-resistant Enterococcus faecium ATCC 700221 by broth microdilution technique; procedure, shortened: as §2

| Structure (SMILES) | MIC (Staphylococcus aureus [1]) | MIC [2] | MIC (Bacillus cereus) | MIC (Bacillus pumilus) | MIC (Streptococcus pyogenes) | MIC (Enterococcus faecalis [3]) | MIC (Staphylococcus aureus [4]) | MIC (Enterococcus faecalis [5]) | MIC (Staphylococcus aureus [6]) | MIC (Staphylococcus aureus [7]) | MIC (Staphylococcus aureus [8]) | MIC (Streptococcus pneumoniae) | MIC (Staphylococcus aureus [9]) | MIC (Staphylococcus aureus [10]) | MIC (Enterococcus faecalis [11]) | MIC (Enterococcus faecium) |
| --- | --- | --- | --- | --- | --- | --- | --- | --- | --- | --- | --- | --- | --- | --- | --- | --- |
| CC(=O)NC[C@H]1CN(c2ccc(N3CCN(C(=O)/C=C/c4ccncc4)CC3)c(F)c2)C(=O)O1 | 4 µg/mL (≈ 8.56 µM) | 2 µg/mL (≈ 4.28 µM) | 1 µg/mL (≈ 2.14 µM) | 1 µg/mL (≈ 2.14 µM) | 0.5 µg/mL (≈ 1.07 µM) | 2 µg/mL (≈ 4.28 µM) |  |  |  |  |  |  |  |  |  |  |
| CC(=O)NC[C@H]1CN(c2ccc(N3CCN(C(=O)/C=C/c4ccc[nH]4)CC3)c(F)c2)C(=O)O1 | 1 µg/mL (≈ 2.2 µM) | 0.5 µg/mL (≈ 1.1 µM) | 1 µg/mL (≈ 2.2 µM) | 1 µg/mL (≈ 2.2 µM) | 1 µg/mL (≈ 2.2 µM) | 1 µg/mL (≈ 2.2 µM) |  |  |  |  |  |  |  |  |  |  |
| CC(=O)NC[C@H]1CN(c2ccc(N3CCN(C(=O)/C=C/c4ccsc4)CC3)c(F)c2)C(=O)O1 | 0.5 µg/mL (≈ 1.06 µM) | 1 µg/mL (≈ 2.12 µM) | 0.5 µg/mL (≈ 1.06 µM) | 0.5 µg/mL (≈ 1.06 µM) |  | 0.5 µg/mL (≈ 1.06 µM) |  |  |  |  |  |  |  |  |  |  |
| CC(=O)NC[C@H]1CN(c2ccc(N3CCN(C(=O)/C=C/c4ccc([N+](=O)[O-])o4)CC3)c(F)c2)C(=O)O1 | 0.12 µg/mL (≈ 0.239 µM) | ≤ 0.12 µg/mL | ≤ 0.12 µg/mL | ≤ 0.12 µg/mL | ≤ 0.12 µg/mL | 0.25 µg/mL (≈ 0.499 µM) | 0.12 µg/mL (≈ 0.239 µM) | 0.25 µg/mL (≈ 0.499 µM) | 0.12 µg/mL (≈ 0.239 µM) | 0.12 µg/mL (≈ 0.239 µM) | 2 µg/mL (≈ 3.99 µM) | 0.25 µg/mL (≈ 0.499 µM) | 2 µg/mL (≈ 3.99 µM) | 0.12 µg/mL (≈ 0.239 µM) | 0.5 µg/mL (≈ 0.997 µM) | 0.12 µg/mL (≈ 0.239 µM) |
| CC(=O)NC[C@H]1CN(c2ccc(N3CCN(C(=O)/C=C/c4ccco4)CC3)c(F)c2)C(=O)O1 | 0.5 µg/mL (≈ 1.1 µM) | 1 µg/mL (≈ 2.19 µM) | 0.5 µg/mL (≈ 1.1 µM) | 0.5 µg/mL (≈ 1.1 µM) |  | 0.5 µg/mL (≈ 1.1 µM) |  |  |  |  |  |  |  |  |  |  |
| CC(=O)NC[C@H]1CN(c2ccc(N3CCN(C(=O)/C=C/c4cccs4)CC3)c(F)c2)C(=O)O1 | 1 µg/mL (≈ 2.12 µM) | 0.5 µg/mL (≈ 1.06 µM) | 0.5 µg/mL (≈ 1.06 µM) | 0.5 µg/mL (≈ 1.06 µM) | 1 µg/mL (≈ 2.12 µM) | 0.5 µg/mL (≈ 1.06 µM) |  |  |  |  |  |  |  |  |  |  |
| CC(=O)NC[C@H]1CN(c2ccc(N3CCN(C/C=C/c4ccco4)CC3)c(F)c2)C(=O)O1 | 2 µg/mL (≈ 4.52 µM) | 8 µg/mL (≈ 18.1 µM) | 0.5 µg/mL (≈ 1.13 µM) | 2 µg/mL (≈ 4.52 µM) | 0.5 µg/mL (≈ 1.13 µM) | 2 µg/mL (≈ 4.52 µM) |  |  |  |  |  |  |  |  |  |  |
| CC(=O)NC[C@H]1CN(c2ccc(N3CCN(C(=O)/C=C/c4ccc(C)o4)CC3)c(F)c2)C(=O)O1 | 2 µg/mL (≈ 4.25 µM) | 0.5 µg/mL (≈ 1.06 µM) | 1 µg/mL (≈ 2.13 µM) | 1 µg/mL (≈ 2.13 µM) | 0.5 µg/mL (≈ 1.06 µM) | 1 µg/mL (≈ 2.13 µM) |  |  |  |  |  |  |  |  |  |  |
| CC(=O)NC[C@H]1CN(c2ccc(N3CCN(C/C=C/c4ccc([N+](=O)[O-])o4)CC3)c(F)c2)C(=O)O1 | 1 µg/mL (≈ 2.05 µM) | 0.5 µg/mL (≈ 1.03 µM) | 0.25 µg/mL (≈ 0.513 µM) | 0.25 µg/mL (≈ 0.513 µM) | 0.12 µg/mL (≈ 0.246 µM) | 1 µg/mL (≈ 2.05 µM) |  |  |  |  |  |  |  |  |  |  |
| CC(=O)NC[C@H]1CN(c2ccc(N3CCN(C(=O)/C=C/c4ccc(COC(C)=O)o4)CC3)c(F)c2)C(=O)O1 | 2 µg/mL (≈ 3.78 µM) | 2 µg/mL (≈ 3.78 µM) | 4 µg/mL (≈ 7.57 µM) | 4 µg/mL (≈ 7.57 µM) | 2 µg/mL (≈ 3.78 µM) | 4 µg/mL (≈ 7.57 µM) |  |  |  |  |  |  |  |  |  |  |
| CC(=O)NC[C@H]1CN(c2ccc(N3CCN(C(=O)/C=C/c4ccc(CO)o4)CC3)c(F)c2)C(=O)O1 | 4 µg/mL (≈ 8.22 µM) | 1 µg/mL (≈ 2.06 µM) | 2 µg/mL (≈ 4.11 µM) | 4 µg/mL (≈ 8.22 µM) | 1 µg/mL (≈ 2.06 µM) | 2 µg/mL (≈ 4.11 µM) |  |  |  |  |  |  |  |  |  |  |
| CC(=O)NC[C@H]1CN(c2ccc(N3CCN(C(=O)/C=C/c4ccc([N+](=O)[O-])s4)CC3)c(F)c2)C(=O)O1 | 0.25 µg/mL (≈ 0.483 µM) | ≤ 0.12 µg/mL | 1 µg/mL (≈ 1.93 µM) | 0.5 µg/mL (≈ 0.966 µM) | 0.12 µg/mL (≈ 0.232 µM) | 0.5 µg/mL (≈ 0.966 µM) | 0.25 µg/mL (≈ 0.483 µM) | 0.25 µg/mL (≈ 0.483 µM) | 0.25 µg/mL (≈ 0.483 µM) | 0.25 µg/mL (≈ 0.483 µM) | 4 µg/mL (≈ 7.73 µM) | ≤ 0.125 µg/mL | 4 µg/mL (≈ 7.73 µM) | 0.25 µg/mL (≈ 0.483 µM) | 0.5 µg/mL (≈ 0.966 µM) | 0.5 µg/mL (≈ 0.966 µM) |
| CC(=O)NC[C@H]1CN(c2ccc(N3CCN(C(=O)/C=C/c4ccoc4)CC3)c(F)c2)C(=O)O1 | 1 µg/mL (≈ 2.19 µM) | 0.5 µg/mL (≈ 1.1 µM) | 1 µg/mL (≈ 2.19 µM) | 1 µg/mL (≈ 2.19 µM) | 0.5 µg/mL (≈ 1.1 µM) | 1 µg/mL (≈ 2.19 µM) |  |  |  |  |  |  |  |  |  |  |
| CC(=O)NC[C@H]1CN(c2ccc(N3CCN(C(=O)/C=C/c4c[nH]c5ccccc45)CC3)c(F)c2)C(=O)O1 | 2 µg/mL (≈ 3.96 µM) | 1 µg/mL (≈ 1.98 µM) | 0.25 µg/mL (≈ 0.495 µM) | 0.5 µg/mL (≈ 0.989 µM) | 0.12 µg/mL (≈ 0.237 µM) | 0.5 µg/mL (≈ 0.989 µM) |  |  |  |  |  |  |  |  |  |  |
| CC(=O)NC[C@H]1CN(c2ccc(N3CCN(C(=O)/C=C/c4cccnc4)CC3)c(F)c2)C(=O)O1 | 1 µg/mL (≈ 2.14 µM) | 0.5 µg/mL (≈ 1.07 µM) | 1 µg/mL (≈ 2.14 µM) | 1 µg/mL (≈ 2.14 µM) | 0.5 µg/mL (≈ 1.07 µM) | 2 µg/mL (≈ 4.28 µM) |  |  |  |  |  |  |  |  |  |  |
| CC(=O)NC[C@H]1CN(c2ccc(N3CCN(C(=O)/C=C/c4ccc(C(=O)O)o4)CC3)c(F)c2)C(=O)O1 | > 16 µg/mL | > 16 µg/mL | > 16 µg/mL | > 16 µg/mL | > 16 µg/mL | > 16 µg/mL |  |  |  |  |  |  |  |  |  |  |
| CC(=O)NC[C@H]1CN(c2ccc(N3CCN(C(=O)/C=C/c4ccc(C=O)o4)CC3)c(F)c2)C(=O)O1 | 4 µg/mL (≈ 8.26 µM) | 2 µg/mL (≈ 4.13 µM) | 2 µg/mL (≈ 4.13 µM) | 1 µg/mL (≈ 2.06 µM) | 1 µg/mL (≈ 2.06 µM) | 2 µg/mL (≈ 4.13 µM) |  |  |  |  |  |  |  |  |  |  |
| CC(=O)NC[C@H]1CN(c2ccc(N3CCN(C(=O)/C=C/c4ccc(C(=O)[O-])o4)CC3)c(F)c2)C(=O)O1.[Na+] | > 16 µg/mL | > 16 µg/mL | > 16 µg/mL | > 16 µg/mL | > 16 µg/mL | > 16 µg/mL |  |  |  |  |  |  |  |  |  |  |
| CC(=O)NC[C@H]1CN(c2ccc(N3CCN(C(=O)CO)CC3)c(F)c2)C(=O)O1 [EPEREZOLID] | 2 µg/mL (≈ 5.07 µM) | 2 µg/mL (≈ 5.07 µM) | 2 µg/mL (≈ 5.07 µM) | 1 µg/mL (≈ 2.54 µM) | 0.5 µg/mL (≈ 1.27 µM) | 2 µg/mL (≈ 5.07 µM) | 1 µg/mL (≈ 2.54 µM) | 1 µg/mL (≈ 2.54 µM) | 1 µg/mL (≈ 2.54 µM) | 2 µg/mL (≈ 5.07 µM) | > 16 µg/mL | 0.5 µg/mL (≈ 1.27 µM) | > 16 µg/mL | 2 µg/mL (≈ 5.07 µM) | 1 µg/mL (≈ 2.54 µM) | 1 µg/mL (≈ 2.54 µM) |
